# Shown are actives, neighbours in structure and some others; about 4.1% of the full set was active somewhere.
# FID counter: fluorescent intercalator displacement, NS3 helicase counter-screen; 0.17% of 290,000 active; DNA fluorescent intercalator displacement, fluorescence; AID 1845; inhibition, % at 7.9 µM; in the data active = inhibition above about 37%;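 also: higher means more ethidium bromide displaced from hairpin DNA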
# T cruzi inh: blocks replication of Trypanosoma cruzi | T. cruzi beta-gal in NIH3T3, luminescence, 90 h | inhibition, % (concentration not given with the values) | 1.4% of 300,000 active | AID 1885;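 active = mean inhibition across valid replicates above about 55%, limit read from the data; inconclusive = mean below that limit but half or more replicates reach it; inactive = mean below it, under half of replicates reach it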;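 also: signal also drops with host cell toxicity which is not excluded here; higher percent means less beta-gal luminescence so fewer parasites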
#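 Incubation – ≥90 h infection period, 3 h prior cell attachment · System – NIH/3T3 fibroblasts plus reporter T. cruzi · Doses – compound pinned at 50 nL/well, DMSO · Read-out basis – percent inhibition of parasite-derived β-gal signal · Signal – luminescent β-galactosidase signal after 60 min lysis · Also added – 5000 T. cruzi trypomastigotes/well · Medium – Low-serum DMEM with 2% FBS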
# HCV NS3 hel inh: HCV NS3 helicase inhibition; inhibition, % at 10.9 µM; 0.56% of 290,000 active; NS3 helicase DNA unwinding, Cy5 molecular beacon fluorescence;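 active = inhibition above the mean of all tested compounds plus 3 SD, set per campaign, cut at about 35% in these data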
#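 Measured by: Cy5 fluorescence, 0 and 60 min reads / Assay system: NS3 helicase fragment of HCV / Control set: low DMSO, high thioflavine S at 110 µM / Times: 1 h reaction at 25 °C, ATP-initiated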
# MEKK3 PB1 HTS: MEKK3-MEK5 PB1 interaction, increase or decrease. Q99759. bead-based flow cytometry, Alexa488-MEK5 binding to MEKK3; actives lie on both sides; 0 = blocked by unlabeled MEK5, 100 = vehicle. binding response (% of control), % at 10 µM. 1.4% of 290,000 active;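 active = binding response more than 3 SD above or below the average of its plate-row segment, actives on both sides; inconclusive = wells at one plate position flagged as instrument error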;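 also: Alexa488 bead fluorescence after subtracting the streptavidin-only scavenger bead signal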
# Target sequence (Q99759 whole entry, looked up): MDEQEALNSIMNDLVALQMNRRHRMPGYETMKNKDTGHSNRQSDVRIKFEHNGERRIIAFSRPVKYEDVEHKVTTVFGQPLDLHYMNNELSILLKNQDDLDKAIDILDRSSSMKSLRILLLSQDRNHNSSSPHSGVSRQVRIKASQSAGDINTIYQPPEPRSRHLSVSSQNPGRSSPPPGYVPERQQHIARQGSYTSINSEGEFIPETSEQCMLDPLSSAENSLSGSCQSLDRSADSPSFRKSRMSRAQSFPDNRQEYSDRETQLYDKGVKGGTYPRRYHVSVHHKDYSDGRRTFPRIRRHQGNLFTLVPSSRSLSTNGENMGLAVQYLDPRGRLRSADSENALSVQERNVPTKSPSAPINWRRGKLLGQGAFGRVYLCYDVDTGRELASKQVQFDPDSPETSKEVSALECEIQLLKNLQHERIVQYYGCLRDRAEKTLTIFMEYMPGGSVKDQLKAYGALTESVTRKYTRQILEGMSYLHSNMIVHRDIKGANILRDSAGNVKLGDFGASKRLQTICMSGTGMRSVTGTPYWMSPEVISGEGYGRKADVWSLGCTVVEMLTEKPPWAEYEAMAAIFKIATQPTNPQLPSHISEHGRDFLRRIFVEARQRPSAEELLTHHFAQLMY
# MEKK2 mut-MEK5: signal of MEK5 binding to mutant human MEKK2 PB1 domain. bead flow cytometry, Alexa488-MEK5 binding to MEKK2 mutant. percent response, % at 10 µM. 0.35% of 290,000 active. AID 1530; in the data active = percent response above about 24%, passing the limit was not always enough
# MEKK2wt PB1 HTS: raises or lowers MEK5 binding to wildtype human MEKK2 PB1 domain; Q9Y2U5; bead flow cytometry, Alexa488-MEK5 binding to MEKK2 WT; actives lie on both sides; binding response (% of control), % at 10 µM; 1.1% of 290,000 active; AID 1531; in the data active = binding response below about 67% or above about 130%; inconclusive = no clear call, values can overlap the other calls; inactive = in between
# MEKK2wt confirm: raises or lowers MEK5 binding to wildtype human MEKK2, retest; shares compounds with MEKK3 PB1 HTS; bead flow cytometry, Alexa488-MEK5 binding to MEKK2 WT; actives lie on both sides; binding response (% of control), % at 10 µM; 2.4% of 5,900 active; AID 1892; in the data active = binding response below about 16% or above about 210%; inactive = in between
# MEKK2mut-MEK5: signal of MEK5 binding to mutant human MEKK2, retest; shares compounds with MEKK3 PB1 HTS; percent response, % at 10 µM; bead flow cytometry, Alexa488-MEK5 binding to MEKK2 mutant; AID 1893; 2% of 5,900 active; in the data active = percent response mostly above about 71%, no sharp cut-off; inactive = mostly below about 38%;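 also: higher means compound restores mutant binding toward wildtype level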
# MEKK3-MEK5 inh: confirmation of inhibitors of MEK5 binding to human MEKK3; AID 1894; 1.8% of 5,900 active; shares compounds with MEKK3 PB1 HTS; binding response (% of control), % at 10 µM; bead flow cytometry, Alexa488-MEK5 binding to MEKK3; active compounds read low;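 active = binding response below 72% of control, or above a set upper limit, though filed actives all read lower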;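 also: lower values mean stronger disruption of MEK5 binding to MEKK3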
# Hits are given with their value; n = inactive; u = inconclusive; x = not tested or not shown; [ ] = remark or other dose.
SMILES,FID counter,T cruzi inh,HCV NS3 hel inh,MEKK3 PB1 HTS,MEKK2 mut-MEK5,MEKK2wt PB1 HTS,MEKK2wt confirm,MEKK2mut-MEK5,MEKK3-MEK5 inh
Cc1ccccc1NC(=O)CN1C(=O)S/C(=C\c2ccc(-c3cc(C(=O)O)ccc3C)o2)C1=O,n,n,n,n,n,n,x,x,x
Cc1cc(NC(=O)COC(=O)COc2ccc3c(c2)CCC3)no1,n,n,n,132.0,n,n,n,n,n
Cn1nc(C(=O)OCC(=O)Nc2sccc2C(N)=O)c2ccccc2c1=O,n,n,n,n,n,n,x,x,x
CCOC(=O)c1c(CSC(=N)N)n(C)c2cc(Br)c(OC(C)=O)cc12,n,n,n,n,n,n,x,x,x
C=CCNC(=O)COc1coc(CN2CCN(C(=O)c3ccco3)CC2)cc1=O,x,n,x,x,x,x,x,x,x
CC1C(C)C(O)(c2ccccc2)CCN1C (stereo not drawn),n,n,n,130,n,n,n,n,n
Cc1cc(C(=O)N/N=C/c2ccc([N+](=O)[O-])cc2)c2ccccc2n1,n,n,n,n,n,n,x,x,x
CN1/C(=C\C(=O)c2cncc(Br)c2)C(C)(C)c2ccccc21,n,n,n,n,n,n,x,x,x
COc1cc(OC)c2c(-c3ccccc3)cc(=O)oc2c1C(CCN1CCCCC1)c1ccc2c(c1)OCO2 (stereo not drawn),x,n,x,n,28,177,n,n,n
Cc1noc(/C=C/c2ccc(-c3ccccc3Cl)o2)c1[N+](=O)[O-],n,n,n,n,92,n,n,n,54
CCCc1nn2c(=O)cc(O)nc2s1,n,n,n,n,n,n,x,x,x
COc1ccc(Nc2cc(C)nc3c(C)cccc23)cc1OC,n,n,n,n,26,n,n,n,n
Cc1ccc(N/C=C/c2onc(C)c2[N+](=O)[O-])cc1,n,n,n,37[inhibitor],n,33[inhibitor],n,n,n
Nc1nnc(SCC(=O)NC23CC4CC(CC(C4)C2)C3)s1,n,n,n,41[inhibitor],n,39[inhibitor],n,n,n
CC1CCCC/C1=N\NS(=O)(=O)c1ccc(Br)cc1 (stereo not drawn),n,n,n,n,n,n,x,x,x
Cc1[nH]c2ccccc2c1/C=N/Nc1ccccc1[N+](=O)[O-],n,62,n,67[inhibitor],n,n,n,n,n
Cc1nc(C(=O)O)nn1-c1cc(Cl)ccc1Cl,n,n,n,n,n,n,x,x,x
Cc1ccc(C(=O)CC(C(=O)O)n2cncn2)cc1 (stereo not drawn),n,n,n,n,n,n,x,x,x
Cc1ccc(OCCCCn2ccnc2)c([N+](=O)[O-])c1,n,n,n,n,n,n,x,x,x
CSCCC(NC(=O)c1ccc([N+](=O)[O-])cc1Cl)C(=O)OC(C)C(=O)NCc1ccco1 (stereo not drawn),x,n,x,x,x,x,x,x,x
CCC(C)NC(=O)CCC(=O)Nc1ccc2nc(N3CC(C)CC(C)C3)cc(C)c2c1 (stereo not drawn),n,n,n,n,90,9.0,n,n,n
Nc1cc(N)nc(SCC(=O)N2CCCCC2)n1,n,n,n,n,n,n,x,x,x
CC(=O)O[C@H]1[C@H](C)OC=C[C@@H]1OC(C)=O,n,n,n,n,n,151,n,n,n
CN1/C(=C\C(=O)c2cccnc2)C(C)(C)c2ccccc21,n,n,n,147.0,n,n,n,n,n
O=C1C(Cl)=C(Nc2cccc(O)c2)C(=O)N1Cc1ccccc1,n,n,n,n,n,n,x,x,x
SMILES,FID counter,T cruzi inh,HCV NS3 hel inh,MEKK3 PB1 HTS,MEKK2 mut-MEK5,MEKK2wt PB1 HTS,MEKK2wt confirm,MEKK2mut-MEK5,MEKK3-MEK5 inh
CCc1ccc(NS(=O)(=O)c2cccs2)cc1,n,n,n,n,39.0,n,n,n,n
O=C(CCSCc1ccccc1Cl)NC1CCCCC1,n,n,n,n,n,n,x,x,x
O=C(C[n+]1cccc2ccccc21)c1ccc(Br)cc1,n,n,n,24[inhibitor],234,x,n,n,n
Cc1ccc(S(=O)(=O)/N=C/c2ccc(N(C)C)cc2)cc1,n,n,n,n,n,n,x,x,x
COc1ccc(NC(NC(=O)c2cccnc2)C(Cl)(Cl)Cl)cc1 (stereo not drawn),n,n,n,n,n,n,x,x,x
CN1CCc2c(sc3c2c(=O)n(-c2ccc(Cl)cc2)c2nncn32)C1,n,n,n,122,n,n,n,n,n
COCCN(Cc1nc(C2(c3ccc(C)cc3)CCCC2)no1)C(C)C,n,n,n,n,n,n,x,x,x
CCOC(=O)C(NC(=O)c1ccccc1)(OCc1ccc(F)cc1)C(F)(F)F (stereo not drawn),n,n,n,128.0,n,n,n,n,n
Cc1cccc(CC(=O)N2CCC(N3CCC(C(=O)N4CCOCC4)CC3)CC2)c1,n,n,n,n,n,n,x,x,x
CNCCCOc1ccc(C(C)(C)c2ccccc2)cc1,n,n,n,x,x,x,x,x,x
Cc1sc2ncnc(Sc3nnnn3-c3ccccc3)c2c1C,n,n,n,78[inhibitor],n,n,n,n,n
CC(C)CN(C(=O)COC(=O)C12CC3CC(CC(O)(C3)C1)C2)C1CCS(=O)(=O)C1 (stereo not drawn),n,n,n,0.0[inhibitor],n,0.0[inhibitor],n,n,n
COc1ccc(N(C(=O)/C=C/c2ccccc2)C2=CC3CCC(C2)N3C)cc1 (stereo not drawn),n,n,n,n,n,n,x,x,x
O=C(NCc1ccc(Cl)cc1)C1CCC(CNS(=O)(=O)c2ccccc2)CC1 (stereo not drawn),n,n,n,n,n,n,x,x,x
CN(C(=O)CCS(=O)(=O)c1ccc2c(c1)oc(=O)n2C)C1CCCCC1,n,n,n,n,n,n,x,x,x
O=C(O)c1cc(O)ccc1NC(=O)c1cccc2ccccc12,n,n,n,132,n,n,n,n,n
O=C(C[n+]1ccc(/C=C/c2ccccc2)cc1)c1ccc2c(c1)OCCO2,n,n,n,n,n,174.0,n,n,n
COc1cc(OC)c2c(-c3ccccc3)cc(=O)oc2c1C(CCN1CCCC(C)C1)c1ccc2c(c1)OCO2 (stereo not drawn),x,n,x,n,26,183,n,n,n
